Key:
E. coli ClpP = settings: cited from earlier work
[1] = cited from earlier work
[2] = system: C. trachomatis serovar L2; assay: Inclusion forming units; type: cell-based, Chlamydia trachomatis; settings: for inhibitory activity against chlamydiae (Figure 5a): ACP1b at 50 μg/mL, 40 at 50 μg/mL and 5.20 μg/mL
C. trachomatis = settings: cited from earlier work
N. meningitidis = settings: cited from earlier work
H. influenzae = settings: cited from earlier work
human ClpP = human ClpP (Homo sapiens, UniProt Q16740); assay: In vitro casein degradation assay, human ClpP; type: biochemical; settings: 1 μM ClpP
Chain of human ClpP (Q16740 57-277): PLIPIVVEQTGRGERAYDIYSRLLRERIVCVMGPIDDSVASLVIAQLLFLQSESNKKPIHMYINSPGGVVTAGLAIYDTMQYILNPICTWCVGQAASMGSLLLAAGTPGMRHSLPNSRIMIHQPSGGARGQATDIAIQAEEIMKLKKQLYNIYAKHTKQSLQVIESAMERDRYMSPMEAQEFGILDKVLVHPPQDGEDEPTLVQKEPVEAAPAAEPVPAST
Procedure, shortened: (§1)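 Human or mouse ClpP ORF minus the mitochondrial localization signal was codon-optimised, C-terminally His6-tagged, and expressed and purified from clpAPX-null E. coli. 1 μM enzyme, without AAA+ chaperone, was preincubated 30 min at 32 °C with compound or DMSO in 25 mM HEPES pH 7.6 buffer before adding 20 μM FITC-casein. Fluorescence (ex 490/em 525 nm) was read every 3 min over 3 h. ≥3 runs, ≥2 protein preparations.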

ClpP = assay: In vitro casein degradation assay without AAA+ chaperone; type: biochemical; settings: FITC-casein 20 μM, 32°C, 3 h
mouse ClpP = mouse ClpP (Mus musculus, UniProt O88696); assay: In vitro casein degradation assay, mouse ClpP; type: biochemical; settings: 1 μM ClpP
Chain of mouse ClpP (O88696 53-272): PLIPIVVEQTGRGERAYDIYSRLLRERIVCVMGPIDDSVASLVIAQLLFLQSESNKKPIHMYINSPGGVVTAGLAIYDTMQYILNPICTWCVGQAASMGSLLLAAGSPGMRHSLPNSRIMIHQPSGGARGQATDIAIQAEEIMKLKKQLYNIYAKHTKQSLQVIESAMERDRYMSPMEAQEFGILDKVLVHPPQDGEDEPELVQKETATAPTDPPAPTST
Procedure, shortened: as §1

S. aureus JE2 = assay: Broth microdilution antibacterial assay, S. aureus JE2; type: cell-based, Staphylococcus aureus; settings: concentrations up to 256 μg/mL
[3] = molecular target: recombinant ClpP from E. coli (Escherichia coli, UniProt P0A6G7); assay: In vitro casein degradation assay, E. coli ClpP; type: biochemical; settings: 1 or 0.1 (40 only) μM ClpP
Chain of recombinant ClpP from E. coli (P0A6G7 15-207): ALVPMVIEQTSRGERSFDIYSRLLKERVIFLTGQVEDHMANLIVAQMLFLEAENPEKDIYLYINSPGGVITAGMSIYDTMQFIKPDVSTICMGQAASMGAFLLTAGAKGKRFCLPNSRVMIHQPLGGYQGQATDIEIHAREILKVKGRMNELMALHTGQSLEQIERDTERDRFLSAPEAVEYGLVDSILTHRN

HEp-2 cells = assay: Host cell morphology and viability under phase contrast microscopy; type: cell-based, human; settings: 100 μg/mL
Procedure, shortened: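 HEp-2 cells grown in DMEM with 2% L-glutamine and 10% FBS at 37 °C, infected with C. trachomatis L2 at MOI 1. Test compound added in triplicate at 8 hpi. After 16 h (24 h total incubation), host cell morphology and viability inspected by phase contrast microscopy against untreated control cells.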

D. melanogaster = assay: Toxicity; type: in vivo, Drosophila melanogaster; settings: 0.25, 0.5, and 1.0 mM
Procedure, shortened: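 Eggs from two different crosses collected for 8 hours in culture flasks on solid agar base (5% w/v) topped with live baker's yeast plus sugar.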

[4] = system: epithelial cervix adenocarcinoma (HeLa 229) cells; assay: Cytotoxicity assay; type: cell-based, human; settings: 50 μg/mL, 24 h
E. coli K12 = assay: Broth microdilution antibacterial assay, E. coli K12; type: cell-based, Escherichia coli; settings: concentrations up to 256 μg/mL

Q: Which “activation of E. coli ClpP in an enzymatic assay” value (E. coli ClpP) does the source give for CC(C)(C(=O)NCCCc1ccccc1)S(=O)(=O)c1ccc(C(F)(F)F)cn1 [Compound 2] here?
A: The value was “activate”.

Q: And the “fold less potent than ADEP1” value [1]?
A: The value was 10-20 fold.

Q: And the “inhibitory activity against chlamydiae (Figure 5a)” value [2]?
A: The value was “good inhibitory activity”.

Q: And the “formation of infectious EBs” value (C. trachomatis)?
A: The value was “drastic decrease”.

Q: And the “antibacterial activity against N. meningitidis” value (N. meningitidis)?
A: Its value is 16 µg/mL.

Q: What about the “antibacterial activity against H. influenzae” value (H. influenzae) of the same compound?
A: Its value is 8 µg/mL.

Q: Which “activation of human ClpP” value (human ClpP) does the source give for CC(C)(C(=O)N1CCN(Cc2ccc(Cl)cc2)CC1)S(=O)(=O)c1ccc(C(F)(F)F)cn1 [Compound 40, 2-methyl-1-(4-(4-Chlorobenzyl)piperazin-1-yl)-2-((5-(trifluoromethyl)pyridin-2-yl)sulfonyl) propan-1-one] here?
A: Its value is “did not activate”.

Q: And the “ClpP-dependent casein degradation in the absence of a chaperone” value (ClpP)?
A: The value was “enabled some species of ClpP to degrade casein”.

Q: What about the “activation of mouse ClpP” value (mouse ClpP) of the same compound?
A: Its value is “did not activate”.

Q: And the bacterial death (S. aureus JE2)?
A: Its bacterial death is “bacterial death was not observed”.

Q: What about the “activation of E. coli ClpP” value [3] of the same compound?
A: Its value is “strong activator”.

Q: And the “cell toxicity to host cells” value (HEp-2 cells)?
A: Its value is “did not observe cell toxicity”.

Q: What about the “inclusion yields lower than the untreated cells” value ([2]; 12.5 μg/mL) of the same compound?
A: The value was “around 60%”.

Q: And the “impact on chlamydiae (infectious progeny, IFU)” value ([2]; 50 μg/mL, added 8 h after infection, 24 h)?
A: The value was “remarkable impact”.

Q: And the “mechanism of action (bacteriostatic or bactericidal)” value ([2]; 50 μg/mL, washout experiment)?
A: Its value is “bacteriostatic”.

Q: What about the “activity compared with penicillin” value ([2]; 40 at 50 μg/mL, penicillin at 5 U/mL ~ 3 μg/mL) of the same compound?
A: Its value is “on par with penicillin”.

Q: What about the “activity compared with spectinomycin” value ([2]; 40 at 50 μg/mL, spectinomycin at 128 μg/mL) of the same compound?
A: The value was “superior activity than spectinomycin”.

Q: What about the “inhibitory activity against chlamydiae (Figure 5a)” value [2] of the same compound?
A: Its value is “good inhibitory activity”.

Q: What about the “toxicity against D. melanogaster (survival rate)” value (D. melanogaster) of the same compound?
A: Its value is “did not show toxicity”.

Q: What about the “toxicity towards HeLa 229 cells” value [4] of the same compound?
A: Its value is “not toxic”.

Q: And the bacterial death (E. coli K12)?
A: The bacterial death was “bacterial death was not observed”.
